{"data": "Results from different studies", "effect on": "binding", "mnmE": "mnmE (Escherichia coli, UniProt P25522)", "PIKFYVE": "1-phosphatidylinositol 3-phosphate 5-kinase (PIKFYVE, Homo sapiens, UniProt Q9Y2I7)", "LRP1": "LRP1 (Homo sapiens, UniProt Q07954)", "PIK3CB": "Phosphatidylinositol 4,5-bisphosphate 3-kinase catalytic subunit beta isoform (PIK3CB, Homo sapiens, UniProt P42338)", "NAD-dependent histone deacetylase SIR2": "NAD-dependent histone deacetylase SIR2 (Saccharomyces cerevisiae S288c, UniProt P06700)", "UCK2": "Uridine-cytidine kinase 2 (UCK2, Homo sapiens, UniProt Q9BZX2)"}
{"SMILES": "Nc1nc2c(c(=O)[nH]1)N1CN(c3ccc(C(=O)N[C@@H](CCC(=O)O)C(=O)O)cc3)C[C@H]1CN2", "target": "mnmE", "test": "ITC", "setting": "pH 7.5", "Kd [µM]": 0.31}
{"SMILES": "CO[C@H]1O[C@H](CO)[C@@H](O)[C@H](O)[C@@H]1O", "target": "ZG16 (Homo sapiens, UniProt O60844)", "test": "NMR", "Kd [µM]": 15000}
{"SMILES": "CCOc1ccc2[nH]c(C)c(/C=C/C(=O)c3ccncc3)c2c1", "target": "PIKFYVE", "test": "competition with immobilised ligand", "Kd [µM]": 0.023}
{"SMILES": "COC(=O)[C@@H](N)CCCCN", "target": "LRP1", "test": "fluorescence", "setting": "pH 7.4", "Kd [µM]": 370}
{"SMILES": "Nc1nc(=O)c2c([nH]1)NC[C@H](CNc1ccc(C(=O)N[C@@H](CCC(=O)O)C(=O)O)cc1)N2C=O", "target": "mnmE", "test": "ITC", "setting": "pH 7.5", "Kd [µM]": 0.26}
{"SMILES": "C=CC(=O)N1CCC(C(=O)N(C)CC(=O)N2CCN(c3nc(-c4cnc(N)nc4C(F)F)nc(N4CCOCC4)n3)CC2)CC1", "target": "PIK3CB", "Kd [µM]": 0.0036}
{"SMILES": "Nc1ncnc2c1ncn2[C@@H]1O[C@H](COP(=O)(O)OP(=O)(O)OC[C@H]2OC(O)[C@H](O)[C@@H]2O)[C@@H](O)[C@H]1O (stereo partly shown)", "target": "NAD-dependent histone deacetylase SIR2", "test": "SPR", "Kd [µM]": 2.95}
{"SMILES": "Cc1ncsc1-c1ccc([C@H](C)NC(=O)[C@@H]2C[C@@H](O)CN2C(=O)[C@@H](NC(=O)CCCCCC(=O)N2CCC3(CC2)CCN(c2cncc(Nc4ncc(Cl)c(-c5cccc(-c6ccccc6)c5)n4)c2)C3=O)C(C)(C)C)cc1", "target": "Phosphatidylinositol 5-phosphate 4-kinase type-2 beta (PIP4K2B, Homo sapiens, UniProt P78356)", "Kd [µM]": "> 10"}
{"SMILES": "CCCOc1ccc2[nH]c(C)c(/C=C/C(=O)c3ccncc3)c2c1", "target": "PIKFYVE", "test": "competition with immobilised ligand", "Kd [µM]": 0.0065}
{"SMILES": "CN1c2c([nH]c(N)nc2=O)NC[C@@H]1CNc1ccc(C(=O)N[C@@H](CCC(=O)O)C(=O)O)cc1", "target": "mnmE", "test": "ITC", "setting": "pH 7.5", "Kd [µM]": 1.1}
{"SMILES": "CC(=O)O[C@H]1C(O)O[C@H](COP(=O)(O)OP(=O)(O)OC[C@H]2O[C@@H](n3cnc4c(N)ncnc43)[C@H](O)[C@@H]2O)[C@H]1O (stereo partly shown)", "target": "NAD-dependent histone deacetylase SIR2", "test": "SPR", "Kd [µM]": 0.304}
{"SMILES": "CCC(=O)N1CCC(C(=O)NCC(=O)N2CCN(c3nc(-c4cnc(N)nc4C(F)F)nc(N4CCOCC4)n3)CC2)CC1", "target": "PIK3CB", "Kd [µM]": 0.00071}
{"SMILES": "Nc1ccn([C@@H]2O[C@H](CO)[C@@H](O)[C@H]2O)c(=O)n1", "target": "UCK2", "test": "fluorescence", "Kd [µM]": 0.0037}
{"SMILES": "c1cncc(-c2cccc(Nc3nccc(NC4CCCCC4)n3)c2)c1", "target": "Interleukin-1 receptor-associated kinase 3 (IRAK3, Homo sapiens, UniProt Q9Y616)", "test": "competition with immobilised ligand", "Kd [µM]": 1.4}
{"SMILES": "[N-]=[N+]=N[C@@H]1[C@H](O)[C@@H](CO)O[C@H]1n1ccc(=O)[nH]c1=O", "target": "UCK2", "test": "fluorescence", "Kd [µM]": 0.0134}
{"SMILES": "Cc1cc2nc3c(=O)[nH]c(=O)nc-3n(C[C@H](O)[C@H](O)[C@H](O)COP(=O)(O)OP(=O)(O)OC[C@H]3O[C@@H](n4cnc5c(N)ncnc54)[C@H](O)[C@@H]3O)c2cc1C", "target": "LRP1", "setting": "lysate", "Kd [µM]": 43.9}
